Bioassay records: PubChem BioAssay, several laboratories
SK-BR-3 tox 24h – SK-BR-3 proliferation inhibitors, primary screen, cell-based, human, 24 h; SK-BR-3 viability, CellTiter-Glo ATP luminescence; active compounds read low; viability, % at 10 µM; actives 0.47% (n = 41,000); AID 847, 2007;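 active means viability at or below the median of all test compounds minus 3 SD, in both replicates if run twice, cut at about 45% in these data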;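 further: 100% = median untreated cell wells and 0% = median positive control drug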
HEK293 NFkB inh – inhibitors of PMA/ionomycin-induced NF-kB reporter, primary screen, antigen receptor NF-kB inhibitor project, cell-based, HEK-293 luciferase reporter, luminescence; inhibition, % at 3 µM; HEK-293 NF-kB luciferase reporter; actives 0.21% (n = 62,000);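 active means inhibition above the mean of all tested compounds plus 3 SD, cut at about 40% in these data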;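 further: 0% = stimulated DMSO wells and 100% = 10 µM reference inhibitor 5653914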
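Material: HEK-293 cells with stable firefly luciferase reporter driven by four HIV NF-kB elements / Also added: PMA plus ionomycin mix as NF-kB-activating stimulus / Compound dosing: 3 µM once, 0.30% DMSO / Times: 1 h pretreatment, 16 h stimulation, 37 °C / Signal: luminescence / Evaluation: per-plate % inhibition versus controls / Benchmarks: DMSO and 10 µM reference inhibitor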
HTR1E agonist – 5-HT1E receptor agonists, primary screen, cell-based, HTS; actives 0.69% (n = 65,000); CHO 5-HT1E Ga15 NFAT-bla reporter, FRET; 0% DMSO wells, 100% control agonist wells; activation, % at 6 µM; 5-hydroxytryptamine receptor 1E (Homo sapiens), P28566;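 active means activation above a set limit, the screen-wide mean activation plus 3 SD, cut at about 8.5% in these data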;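 further: 100% = positive control agonist at 1 µM giving full maximal response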
Target sequence (P28566 whole entry, looked up): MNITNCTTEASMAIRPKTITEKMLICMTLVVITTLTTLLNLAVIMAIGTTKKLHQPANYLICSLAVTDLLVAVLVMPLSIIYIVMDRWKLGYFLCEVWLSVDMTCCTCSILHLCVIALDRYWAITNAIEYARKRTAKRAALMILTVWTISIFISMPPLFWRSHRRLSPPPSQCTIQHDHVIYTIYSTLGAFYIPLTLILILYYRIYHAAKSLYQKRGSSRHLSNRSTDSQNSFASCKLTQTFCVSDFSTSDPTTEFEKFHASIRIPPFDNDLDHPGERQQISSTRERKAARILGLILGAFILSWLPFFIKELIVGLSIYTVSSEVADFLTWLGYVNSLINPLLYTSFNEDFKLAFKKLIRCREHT
HTR1E antagonist – 5-HT1E receptor antagonists, primary screen, cell-based, HTS; inhibition, % at 6 µM; actives 0.99% (n = 65,000); CHO 5-HT1E Ga15 NFAT-bla reporter, FRET, antagonist; 5-hydroxytryptamine receptor 1E (Homo sapiens), P28566; AID 571, 2007;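 active means inhibition above a set limit, the mean inhibition across every tested compound plus 3 SD, cut at about 29% in these data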;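 further: signal is the 460 over 535 nm emission ratio of beta-lactamase substrate; 0% = agonist plus DMSO wells and 100% = wells without agonist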
HTR1A agonist – human 5-HT1a receptor agonists, primary screen, cell-based, CHO, Ga15 NFAT-bla reporter. 5-hydroxytryptamine receptor 1A (Homo sapiens), P08908. CHO 5-HT1a Ga15 NFAT-bla reporter, FRET ratio; 0% basal, 100% maximal reference agonist. activation, % at 10 µM. actives 0.56% (n = 65,000). AID 567, 2006;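 active means activation above the screen-wide mean activation plus 3 SD, cut at about 19% in these data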;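 further: 0% = DMSO wells and 100% = 5-CT at EC100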
5-HT1A blocker – human 5-HT1a receptor antagonists, primary screen, cell-based, CHO, Ga15 NFAT-bla reporter; 5-hydroxytryptamine receptor 1A (Homo sapiens), P08908; CHO 5-HT1a Ga15 NFAT-bla reporter, antagonist mode; inhibition, % at 10 µM; actives 0.68% (n = 62,000);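 active means inhibition above the mean of all tested compounds plus 3 SD, cut at about 43% in these data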;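 further: receptor stimulated by 5-CT agonist at 100 nM near EC80; beta-lactamase reporter measured by ratiometric fluorescence of a cleavable substrate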
The depositor's hits bear a star; . = no result given. A selection: hits, their analogues and other compounds. The true share with any hit is near 2.9%.

SMILES	SK-BR-3 tox 24h	HEK293 NFkB inh	HTR1E agonist	HTR1E antagonist	HTR1A agonist	5-HT1A blocker
COCCOC(=O)c1c(N)n(Cc2ccco2)c2nc3ccccc3nc12	80	.	0	11	2	.
CC(C)OC(=O)c1c(N)n(Cc2ccco2)c2nc3ccccc3nc12	99	.	0	29*	6	.
Cc1ccc(C)c(C2(O)CC(C)N(C)CC2C)c1 (stereo unspecified)	102	.	0	-2	1	.
O[C@H]1C2CCC1C(N1CCCCC1)CC2 (stereo partly specified)	116	-2	0	9	0	5
OC1(c2ccccc2F)CC2CCC(C1)N2CCN1CCOCC1 (stereo unspecified)	.	7	-1	-1	1	7
CCN(CC)CCCN=C(C)c1c(O)n(-c2ccc(C)cc2)c(=O)[nH]c1=O	109	5	0	-6	-2	-2
CN(C)c1nc(OCCNC(=O)COc2ccc(Cl)cc2Cl)nc(N2CCCCC2)n1	107	10	0	102*	-1	-3
CCCCNC(=O)c1c(N)n(CCCOC)c2nc3ccccc3nc12	95	17	4	20	17	18
COc1ccc(C2NCc3ccc4c(c3-n3cccc32)OCO4)cc1O (stereo unspecified)	.	26	0	31*	-1	65*
COc1ccc(C(=O)CN2CCOCC2)cc1F	92	.	1	1	3	.
CC(C)OCCCNC(=O)c1c(N)n(Cc2cccs2)c2nc3ccccc3nc12	87	14	11*	-11	41*	-24
COc1ccc(C(CC(=O)N2CCC3(CC2)OCCO3)NS(=O)(=O)c2ccc(C)cc2)cc1 (stereo unspecified)	.	14	1	-4	-1	-3
Cn1c(O)c(C=NC2CCN(Cc3ccccc3)CC2)c(=O)n(C)c1=O	86	.	-1	0	2	.
CNCC(O)c1cccc(OC(=O)c2ccccc2C)c1 (stereo unspecified)	.	-3	9.4*	-3	3	0
[O-][n+]1onc2c1CCC1N(O)CCC21O (stereo unspecified)	.	2	0	-5	0	-6
Cc1ccc2c(c1)C1CN(C)CCC1N2C(=O)c1ccc(Br)o1 (stereo unspecified)	.	12	0	-5	-3	60*
CCn1nc(-c2ccccc2)nc2c(=O)n(C)c(=O)nc1-2	38*	90*	2	101*	9	85*
CCCNC(=O)c1c(N)n(Cc2ccc3c(c2)OCO3)c2nc3ccccc3nc12	61	5	6	-2	36*	-8
O=C(c1sc2ccccc2c1Cl)N1CCC2(CC1)OCCO2	92	5	0	2	-2	-2
C=CCN(CC=C)Cc1c[nH]c2ccccc12	27*	23	4	0	-1	21
Cc1ccc2c(c1)[C@@H]1CN(C)CC[C@@H]1N2C(=O)Nc1cccc(C(F)(F)F)c1	92	.	0	1	0	.
COc1ccc(C(=O)N2CCOCC2)cc1S(=O)(=O)N1CCC(C)CC1	104	4	0	-2	40*	-8
CC(=O)c1cccc(OCC(O)CN2CC=C(c3ccccc3)CC2)c1 (stereo unspecified)	.	10	-1	11	5	65*
C=CCn1c(O)c(C(CC)=NCCCO)c(=O)[nH]c1=O	44*	14	0	-8	2	-8
COc1ccc(-c2cc(C(F)(F)F)n3nc(C(=O)N4CCC5(CC4)OCCO5)cc3n2)cc1OC	89	8	2	-1	2	-10
SMILES	SK-BR-3 tox 24h	HEK293 NFkB inh	HTR1E agonist	HTR1E antagonist	HTR1A agonist	5-HT1A blocker
CCOC(=O)c1cc2c(cn1)[nH]c1ccccc12	95	.	-1	32*	2	.
CN1CCN(c2nccc3c2ncn3C)CC1	.	14	9.8*	-6	-2	1
COc1ccccc1N1CCN(Cc2ccc(Br)s2)CC1	.	13	5	-4	-2	44*
COc1ccccc1N1CCN(Cc2c(F)cccc2Cl)CC1	117	.	.	.	.	.
Cc1nc2cc(C(F)(F)F)ccc2n1C1CCN(Cc2nnnn2Cc2ccc3c(c2)OCO3)CC1	.	18	0	37*	0	9
CC[C@@H](CO)NC(=O)[C@@H]1C=C2c3cccc4c3c(cn4C)C[C@H]2N(C)C1	97	.	95*	-6	53*	.
c1cc2n(c1)-c1c(ccc3c1OCO3)CNC2c1ccc2c(c1)OCO2 (stereo unspecified)	.	21	0	11	0	36
Cc1c(C(=O)N2CCC3(CC2)OCCO3)sc2ncnc(N3CCN(c4ccccn4)CC3)c12	38*	22	0	9	0	-12
O=C(NC[P+](=O)O)OCc1ccccc1	79	2	1	-2	-3	-4
CN1C[C@H](CNC(=O)OCc2ccccc2)C[C@@H]2c3cccc4c3c(cn4C)C[C@H]21	105	.	22*	9	85*	.
Cc1ccc(C2N(c3cc(C)on3)C(=O)C3CCCN32)cc1 (stereo unspecified)	89	5	1	2	0	-4
Clc1ccc2c(N3CCNCC3)ccnc2c1	88	-6	12*	9	-2	11
CC(N)C(=O)c1ccco1 (stereo unspecified)	.	10	0	5	-2	7
C=CCn1c(O)c(C(CC)=NCc2cc(OC)cc(OC)c2)c(=O)[nH]c1=O	34*	19	2	13	3	2
CCOC(=O)N1CCN(C(C)C(=O)c2c[nH]c3ccccc23)CC1 (stereo unspecified)	82	11	2	1	0	4
C=CCn1c(O)c(C(CC)=Nc2ccccc2NC(C)=O)c(=O)[nH]c1=O	117	10	0	4	0	8
NC(=O)CN1CC(c2ccccc2)CC1=O (stereo unspecified)	110	11	0	-17	-2	-17
CCN1CC=C(c2c[nH]c3ccccc23)CC1	.	16	100*	-5	-1	-1
CCn1c(O)c(C=NCCc2c[nH]c3ccccc23)c(=O)[nH]c1=O	79	14	17*	5	0	12
CCCCn1c(O)c(C(C)=NC(Cc2c[nH]c3ccccc23)C(=O)OC)c(=O)[nH]c1=O (stereo unspecified)	86	11	1	-9	-3	-5
Cc1[nH]c2c(C(F)(F)F)cccc2c1CCN	.	24	67*	22	-1	7
